IEC-6 cytotox = cytotoxicity in IEC-6 intestinal epithelial cells, primary screen, cytotoxicity control for KLF5 inhibitor project, cell-based, luminescence; 290,000 compounds, 0.78% hits; IEC-6 cytotoxicity, luminescence viability; inhibition, % at 5 µM; in the data active means inhibition above about 22%;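 further: 0% = plate median of test compound wells and 100% = cytotoxic reference compound wells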
bCat nuc transl = modulators of beta-catenin nuclear translocation, primary screen, imaging, HeLa cells, immunofluorescence, high-content | nuclear translocation activity, % at 5 µM | AID 1665, 2009 | 190,000 compounds, 0.3% hits;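 active means nuclear translocation activity above 50% at 5 µM, with a well cell count of 50 or more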;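 further: per-cell ratio of nuclear to cytoplasmic median beta-catenin stain intensity; plate controls were DMSO negative control for no effect and GSK-3 inhibitor IX positive control for full effect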
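Signal – beta-catenin immunofluorescence imaging with DAPI · Test system – human HeLa cell line · Dosing – 5 µM primary single dose, 0.1% DMSO, 0.02–20 µM confirmation series · Measure – % activation, nuclear-to-cytoplasmic median beta-catenin signal ratio per cell · Incubation – 24 h compound exposure at 37°C, 5% CO2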
Ba/F3 V617F tox = reduced viability of JAK2V617F-dependent Ba/F3 cells, primary screen, JAK2V617F inhibitor project, cell-based, Ba/F3 EpoR-JAK2V617F, luminescence; ATP luminescence; inhibition, % at 5.6 µM; 220,000 compounds, 1.1% hits;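 active means inhibition above the campaign mean plus 3 SD over all tested compounds, cut at about 24% in these data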;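 further: cytokine-independent growth of Ba/F3 cells driven by EpoR plus mutant JAK2; 0% = DMSO-treated cells and 100% = JAK inhibitor I control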
MT stabilize HCS = microtubule stabilizers in HeLa cells, primary screen, imaging, high-content imaging; HeLa tubulin immunostaining HCS, 24 h; share of cells brighter than vehicle mean+2SD; % tubulin-high responders, % at 10 µM; 200,000 compounds, 0.83% hits; AID 2205, 2009;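 active means plate Z-score above 3 for both tubulin-high and condensed-nucleus cell shares, with cell loss under 80%, at 10 µM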;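 further: anti alpha tubulin signal scored within the nucleus-defined area of each cell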
BaF3 parental = parental Ba/F3 cell viability inhibition, counter-screen for JAK2V617F inhibitor project, murine pro-B, CellTiter-Glo luminescence. CellTiter-Glo ATP luminescence. inhibition, % at 5.6 µM. 220,000 compounds, 1.1% hits;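 active means inhibition above a per-campaign cutoff, the mean inhibition of all tested compounds plus 3 SD, cut at about 27% in these data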;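 further: 0% = DMSO wells and 100% = JAK Inhibitor I control wells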
KLF5 inh = KLF5 expression inhibitors, primary screen, DLD-1 cells, luminescence; DLD-1 KLF5 promoter-luciferase reporter; 290,000 compounds, 0.23% hits; inhibition, % at 5 µM;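 active means inhibition above a per-plate limit of that plate's mean compound inhibition plus 3 SD, cut at about 60% in these data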;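 further: 0% = DMSO wells and 100% = LY294002 at 200 µM; higher means less KLF5 promoter-driven luciferase light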
An asterisk follows results filed as active; nt = not tested or not shown. An excerpt weighted towards active compounds, which were near 2.1% of everything screened.

SMILES	IEC-6 cytotox	bCat nuc transl	Ba/F3 V617F tox	MT stabilize HCS	BaF3 parental	KLF5 inh
C/C(=N\NC(=O)c1nnn(-c2nonc2N)c1-c1ccc2c(c1)OCO2)c1ccccc1	-12	nt	nt	nt	nt	-23
O=C(NC(=S)Nc1cccc2cccnc12)c1ccccc1	-2	0	-5	1	102*	-14
O=C(Nc1ccc(N2CCN(C(=O)c3cccs3)CC2)cc1)c1cccc(F)c1	5	nt	nt	nt	nt	-1
Cc1ccc(NC(=O)CSc2nnc(-c3ccco3)c(-c3ccco3)n2)cc1	-20	97*	1	29*	1	-6
CC(/C=N/NC(=O)c1cc(-c2ccc(C)s2)[nH]n1)=C\c1ccccc1	-2	1	-4	28*	2	-28
CC(C)CC(C(=O)Nc1oc(-c2ccco2)c(-c2ccco2)c1C#N)N1C(=O)c2ccccc2C1=O (configuration not stated)	-10	-4	-3	2	7	-19
Cc1ccc(N2CCN(S(=O)(=O)c3nnc(NC(=O)c4ccco4)s3)CC2)cc1	1	nt	nt	nt	nt	-18
O=C(Nc1ccnn1C1CCN(Cc2ccccc2OC(F)F)CC1)c1cccc(F)c1	-7	nt	nt	nt	nt	-21
CC(=O)c1cn(CC(=O)Nc2c(C)cccc2C)c2ccccc12	6	1	33*	5	43*	3
COC(=O)c1sc2ccccc2c1-n1cccc1C(=O)C(=O)Nc1ccc(Cl)cc1	-4	nt	0	40*	3	-43
Cn1c2ccccc2n2c(=O)c(=O)n(CC(=O)N3CCCc4ccccc43)nc12	1	0	2	2	1	-4
CCCN(CCC)CCCNS(=O)(=O)c1cc(Br)cc2c1N(C(C)=O)CC2	1	-1	0	4	4	-6
Cc1ccnc(NC(=O)c2ccccc2NC(=O)C(C)(C)C)c1	8	-1	8	44*	10	-17
COc1ccccc1-c1ccc(SCc2cccc(C)c2)nn1	4	-2	61*	3	66*	-18
CC1CCC(NCCNC(=O)c2ccco2)CC1 (configuration not stated)	-4	nt	nt	nt	nt	7
CC(C)=CC(=O)N1CC[C@@H](N2CCN(c3ccccc3F)CC2)[C@H](O)C1	-8	nt	nt	nt	nt	-21
Cc1ccc(-n2ncc3c2CC(C)(C)CC3NC(=O)CCc2ccc(=O)[nH]n2)cc1 (configuration not stated)	5	nt	nt	nt	nt	-11
COC(=O)C(Cc1ccc(OC(=O)c2ccc(Cl)cc2)cc1)N1Cc2ccccc2C1=O (configuration not stated)	4	nt	2	4	96*	-45
Cc1ccc(NCN2C(=O)C3CC=CCC3C2=O)cc1 (configuration not stated)	1	6	-3	5	2	-42
O=C(/C=C/c1ccco1)N1CCc2ccccc21	6	-3	1	2	3	-186
CCc1ccc(NC(=S)Nc2cccc3cnccc23)cc1	3	1	0	2	7	-14
O=C(Nc1nc2ccccc2n1CCN1CCOCC1)c1ccc(COc2ccccc2Br)o1	3	-2	1	4	5	-26
COc1ccc(NS(=O)(=O)c2cc(NC(=O)CC3CCCC3)ccc2N2CCOCC2)cc1	-4	2	7	4	32*	-15
O=C(NCCCN1CCOCC1)c1ccc(NC(=O)C2COc3ccccc3O2)cc1 (configuration not stated)	-2	1	0	3	90*	5
N#CC1=C2SCN(c3ccccc3)CN2C(=O)CC1c1ccccc1Cl (configuration not stated)	5	nt	2	7	39*	-13
SMILES	IEC-6 cytotox	bCat nuc transl	Ba/F3 V617F tox	MT stabilize HCS	BaF3 parental	KLF5 inh
CCOc1ccc(-c2nc(N)ncc2Oc2ccccc2Br)c(O)c1	-2	nt	0	2	3	-12
COc1ccc2ccccc2c1C(O)c1nccn1C (configuration not stated)	6	-6	59*	5	38*	8
Cc1ccc(CNCC(O)(c2ccccc2)c2ccc(Cl)cc2)cc1 (configuration not stated)	7	3	19	2	29*	-15
NC(=S)N/N=C/c1ccccc1OCCSc1ccc(Cl)cc1	0	2	44*	3	44*	-22
CC(=O)Cc1nsc(NC(=O)c2ccc(-c3cccc(Cl)c3)o2)n1	5	-1	2	14*	5	-1
COc1cccc(CNc2ccc(C)c(Cl)c2)c1	-3	-2	1	1	5	-26
CCOc1ccc(NS(=O)(=O)c2cnc(Cl)c(Cl)c2)cc1	10	4	2	16*	2	2
O=C(Nc1ccc(N2CCCC2)cc1)c1ccc(Cl)cc1Cl	0	nt	nt	nt	nt	-60
COc1ccccc1-c1noc(CCC(=O)NC2CCCCC2)n1	0	nt	nt	nt	nt	-12
Cc1ccc2oc(-c3cccc(NC(=S)NC(=O)/C=C/c4ccco4)c3)nc2c1	0	11	2	37*	5	-39
CCc1nnc(N/N=C/c2cccs2)n1N	94*	nt	3	5	0	-18
CCOc1ccc2c(c1)-c1c(ssc1=S)C(C)(C)N2C(=O)c1ccco1	0	68*	2	13	3	12
Cc1ccc(OCCN2CCN(c3ncnc4sc(C)c(C)c34)CC2)cc1	4	-10	9	1	28*	-9
O=C1C=C(Nc2ccc(O)cc2)CC(c2ccco2)C1 (configuration not stated)	1	10	1	46*	3	5
C(=C\c1ccccc1)/C=N/Nc1nc2ccccc2[nH]1	6	21	-3	13*	0	-23
O=C(Nc1ccc(N2CCOCC2)nc1)c1ccc(C(F)(F)F)cc1	-4	0	-3	3	0	-14
CCn1c(SCC(=O)N/N=C/c2c[nH]c3ccccc23)nnc1-c1ccc(Cl)cc1	-2	35	3	12*	6	-2
COc1ccc(CN(C(=O)c2snc(C(N)=O)c2N)C(C(=O)NC2CCCC2)c2ccco2)cc1 (configuration not stated)	-3	nt	nt	nt	nt	-17
CCn1ncc(Br)c1C(=O)Nc1ccc(F)c([N+](=O)[O-])c1	25*	-3	-2	2	3	-16
O=C(OCc1nc(-c2ccccc2)oc1COC(=O)c1ccco1)c1ccco1	4	-6	2	3	54*	-38
CN(CC(=O)Nc1ccc(F)c(F)c1)S(=O)(=O)c1cccc2cccnc12	0	nt	nt	nt	nt	-3
